Laboratory results published in ChEMBL document CHEMBL2150952 (J Med Chem, 2011).
Blank lines part the entries; values can stand above or below the compound they belong to. The source made the active and inactive calls. The calls are words filed in the database; no cut-off is given here.

Key:
[1] = Half life in fasted C57BL6 mouse at 2 mg/kg, iv and 10 mg/kg, po BID; type: ADME, organism-based; settings: in vivo
Procedure, shortened: (§1)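 Fasted male C57BL6 mice received 2 mg/kg IV and 10 mg/kg PO. For the reference compound, IV was given as a solution in 60% PEG-200 and PO as a suspension in 1% methocel. Plasma levels were measured by LC-MS/MS. Values are the mean of n = 3 animals.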

[2] = Oral bioavailability in C57BL6 mouse at 10 mg/kg BID; type: ADME, organism-based; settings: in vivo, in the assay text read “10 mg/kg” for “10 mg/kg BID”
Procedure, shortened: (§2)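 Fasted male C57BL6 mice given 2 mg/kg IV and 10 mg/kg PO. Plasma drug levels measured by LC-MS/MS, mean of n = 3 animals, and PK parameters derived from these.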

[3] = Cmax in plasma of fasted C57BL6 mouse at 2 mg/kg, iv and 10 mg/kg, po BID; type: ADME, organism-based; procedure, shortened: as §1
[4] = Volume of distribution in fasted C57BL6 mouse at 2 mg/kg, iv and 10 mg/kg, po BID; type: ADME, organism-based; settings: in vivo; procedure, shortened: as §2
[5] = Clearance in fasted C57BL6 mouse at 2 mg/kg, iv and 10 mg/kg, po BID; type: ADME, organism-based; settings: in vivo; procedure, shortened: as §1
[6] = AUC in plasma of fasted C57BL6 mouse at 2 mg/kg, iv and 10 mg/kg, po BID; type: ADME, organism-based; procedure, shortened: as §1
[7] = tested on: Mus musculus; test: Antidiabetic activity in diet-induced obese C57BL6 mouse assessed as reduction in liver steatosis at 20 to 60 mg/kg, po BID measured on day 28; type: functional, organism-based
Procedure, shortened: (§3)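 eDIO mice (high fat diet for at least 18 weeks) were dosed orally bid for 28 days, with n = 8–10/group. At termination, livers were collected for histological steatosis assessment and triglyceride measurement.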

[8] = tested on: Mus musculus; test: Antidiabetic activity in diet-induced obese C57BL6 mouse assessed as reduction in liver triglyceride level at 60 mg/kg, po BID; type: functional, organism-based; set-up: dose 60 mg/kg; procedure, shortened: as §3
[9] = tested on: Mus musculus; test: Antidiabetic activity in po dosed diet-induced obese fasted C57BL6 mouse assessed as increase in glucose clearance administered 1 hr before glucose challenge measured 12 hrs thereafter by OGTT; type: functional; settings: in the assay text read “2 hrs” for “12 hrs”
Procedure, shortened: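 Male C57/Bl6 mice were kept on a high fat diet for at least 14 weeks from 6 weeks of age, then fasted 16 h. Compound was given orally 1 h before a 2 g/kg oral glucose load.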

[10] = tested on: Mus musculus; test: Antidiabetic activity in diet-induced obese C57BL6 mouse assessed as reduction in liver triglyceride level at 20 mg/kg, po BID; type: functional, organism-based; set-up: dose 20 mg/kg; procedure, shortened: as §3
[11] = biological target: T1, Acyl-CoA desaturase 1 (Rattus norvegicus, UniProt P07308); test: Inhibition of SCD-1 activity in Sprague-Dawley rat Hepatocytes expressing organic anion transporting polypeptides assessed as reduction in [I-14C] […] desaturation by scintillation counting; type: cell-based, Hepatocyte
T1 sequence (P07308 whole entry): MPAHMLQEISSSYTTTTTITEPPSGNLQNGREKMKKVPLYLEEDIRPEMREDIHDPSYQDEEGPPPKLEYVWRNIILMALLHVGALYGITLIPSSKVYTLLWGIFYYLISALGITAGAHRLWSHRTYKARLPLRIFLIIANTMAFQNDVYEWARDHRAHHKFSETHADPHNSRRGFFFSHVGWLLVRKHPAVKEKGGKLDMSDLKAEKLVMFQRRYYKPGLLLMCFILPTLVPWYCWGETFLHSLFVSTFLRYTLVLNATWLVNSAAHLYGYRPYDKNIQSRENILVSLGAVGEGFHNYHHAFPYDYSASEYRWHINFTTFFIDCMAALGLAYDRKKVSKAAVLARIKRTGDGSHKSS
Procedure, shortened: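 Rat hepatocytes (4 × 10^6 cells/mL) were preincubated with compound for 15 min at 37 °C/5% CO2. 14C-stearic acid (final 0.5 μCi/mL) was then added for 1 h with shaking. Cells were washed, hydrolyzed in 2N NaOH at 75 °C for 1 h, acidified and extracted. Radiolabeled oleic and stearic acids were quantified by HPLC with flow scintillation detection. Mean of at least n = 3.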

[12] = biological target: T1, Acyl-CoA desaturase 1; test: Inhibition of SCD-1 activity in Sprague-Dawley rat microsome assessed as reduction in [I-14C] stearoyl CoA desaturation by scintillation counting; type: microsomes
[13] = tested on: Liver; test: Ratio drug uptake in liver to harderian gland of C57BL6 mouse at 10 mg/kg, po measured 6 hrs post dose; type: ADME, organism-based; set-up: dose 10 mg/kg, route oral; settings: in vivo
Procedure, shortened: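 Single oral dose of 10 mg/kg in 0.5% methylcellulose to fed C57BL6 mice (n = 2). Animals sacrificed 6 h post dose. Plasma, liver, skin and Harderian gland collected. Tissues homogenized in MeCN/water with internal standard and drug quantified by LC-MS against a standard curve made in blank plasma. Concentration ratio calculated.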

[14] = tested on: Mus musculus; test: Inhibition of SCD activity in liver of diet-induced obese C57BL6 mouse assessed as reduction in desaturation induces at 30 mg/kg, po BID; type: functional, organism-based; set-up: dose 30 mg/kg
[15] = biological target: T2, Stearoyl-CoA desaturase (Homo sapiens, UniProt O00767); test: Inhibition of SCD-1 activity in organic anion transporting polypeptides-deficient human HepG2 cells assessed as reduction in [I-14C] stearoyl CoA desaturation by scintillation counting; type: cell-based
T2 sequence (O00767 whole entry): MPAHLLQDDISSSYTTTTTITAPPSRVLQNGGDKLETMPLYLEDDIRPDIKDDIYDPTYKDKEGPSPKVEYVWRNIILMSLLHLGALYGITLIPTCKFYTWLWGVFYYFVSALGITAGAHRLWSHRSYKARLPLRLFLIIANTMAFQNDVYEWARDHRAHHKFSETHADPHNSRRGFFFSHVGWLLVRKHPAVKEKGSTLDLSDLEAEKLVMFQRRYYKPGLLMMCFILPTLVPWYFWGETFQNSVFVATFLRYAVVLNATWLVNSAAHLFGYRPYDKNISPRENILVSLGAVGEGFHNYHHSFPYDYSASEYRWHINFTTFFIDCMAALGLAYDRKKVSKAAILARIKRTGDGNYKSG

[16] = tested on: Mus musculus; test: Antidiabetic activity in diet-induced obese C57BL6 mouse assessed as reduction in body weight gain at 30 mg/kg, po BID; type: functional, organism-based; set-up: dose 30 mg/kg
[17] = tested on: HepG2; test: Ratio IC50 for SCD-1 activity in organic anion transporting polypeptides-deficient human HepG2 cells to IC50 for SCD-1 activity in Sprague-Dawley rat Hepatocytes expressing organic anion transporting polypeptides; type: cell-based
Procedure, shortened: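 Cellular SCD IC50s measured in human HepG2 cells (lacking active OATPs) and in rat hepatocytes (active OATPs). Hepatocytes preincubated with compound for 15 min at 37 °C, then given 14C-stearic acid (final 0.5 μCi/ml) for 1 h with shaking. Lipids hydrolysed in 2N NaOH at 75 °C, acidified and extracted. Radiolabelled oleic and stearic acid resolved by HPLC with flow scintillation detection. Mean of at least n = 3. HepG2 IC50 divided by hepatocyte IC50.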

half-life [1]: 42 min
bioavailability [2]: 12%
Cmax [3]: 400 nM
Vd [4]: 1 L/kg
clearance [5]: 41 mL/min/kg
AUC [6]: 1 µM·h
SMILES: O=C([O-])Cn1nnc(-c2cc(N3CCC(Oc4cc(F)ccc4Br)CC3)no2)n1.[Na+]

SMILES: O=C(O)Cn1nnc(-c2cc(N3CCC(Oc4cc(F)ccc4Br)CC3)no2)n1
Activity [7]: Active
Activity [8]: inactive
Activity [9]: Dose-dependent effect
Activity [10]: Active

IC50 [11]: 189 nM
IC50 [12]: 7 nM
Ratio [13]: 40
IC50 [15]: 904 nM
SMILES: O=C(O)Cn1nnc(-c2nnc(N3CCC(Oc4cc(F)ccc4Br)CC3)s2)n1
inhibition [14]: Active
Activity [16]: inactive
Ratio IC50 [17]: 5
